Source: PubChem BioAssay
Shown are actives, neighbours in structure and some others; about 2.7% of the full set was active somewhere.
Fh CTSL1 inh: Fasciola hepatica cathepsin L1 inhibitors, primary screen, counter-screen for PFM18AAP inhibitor project, biochemical, QFRET, fluorogenic peptide substrate | recombinant F. hepatica cathepsin L1, Z-Leu-Arg-MCA fluorescence | inhibition, % at 5.96 µM | actives 0.49% (n = 300,000) | AID 1906, 2009;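 active = inhibition above the mean of all tested compounds plus 3 SD, set per screening campaign, cut at about 17% in these data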
VIM-2 inh: VIM-2 metallo-beta-lactamase inhibitors, primary screen, biochemical, epi-absorbance readout, Pseudomonas aeruginosa enzyme; actives 0.89% (n = 290,000); purified VIM-2, nitrocefin hydrolysis, epi-absorbance fluorescence; inhibition, % at 5.6 µM; AID 1527, 2009;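 active = inhibition above the mean of all tested compounds plus 3 SD, cutoff set per screening run, cut at about 7.5% in these data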;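 also: red hydrolysis product quenches plate fluorescence so inhibitors raise well fluorescence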
M18AAP inhibitor: PfM18AAP inhibitors, malaria aminopeptidase, primary screen, biochemical, QFRET, recombinant enzyme. AID 1822, 2009. inhibition, % at 7.35 µM. M18 aspartyl aminopeptidase (Plasmodium falciparum 3D7). actives 1.2% (n = 290,000). H-Glu-NHMec fluorogenic cleavage;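 active = inhibition above the campaign mean inhibition over all tested compounds plus 3 SD, cut at about 28% in these data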
IMP-1 inh: IMP-1 metallo-beta-lactamase inhibitors, primary screen, biochemical, epi-absorbance readout, Pseudomonas aeruginosa enzyme; inhibition, % at 5.6 µM; actives 0.45% (n = 290,000); metallo-beta-lactamase IMP-1 (Pseudomonas aeruginosa); purified IMP-1, nitrocefin hydrolysis, epi-absorbance fluorescence;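 active = inhibition above the mean plus 3 SD of all compounds in the same screening run, cut at about 4.5% in these data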
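Assay system: purified IMP-1; Quantity: IMP-1 0.2 nM before substrate addition; Medium: HEPES buffer pH 7.1 with ZnSO4 and Brij 35; Incubation: 15 min enzyme–compound preincubation, then 25 min nitrocefin reaction, 25 °C; Signal: fluorescence quenching readout, ex 480/em 530 nm; Controls: DMSO with and without IMP-1; Repeats: singlicate testing.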
A number is an active result; - = inactive; . = no result shown.

SMILES	Fh CTSL1 inh	VIM-2 inh	M18AAP inhibitor	IMP-1 inh
Cn1nc(C(F)(F)F)c(-c2ccc(Br)cc2)c1NC(=O)c1ccco1	29	-	-	-
O=C(O)/C=C/c1cnc2ccccc2c1	-	-	-	-
CS(=O)(=O)N1CCN(c2ccc(NC(=S)NC(=O)c3ccc4c(c3)OCO4)cc2)CC1	-	-	-	-
O=C(OCCCN1CCOCC1)c1ccc(O)c(O)c1	-	-	44	-
Cc1nnc(N/N=C/c2ccc(-c3ccccc3F)o2)n1N	-	-	52	-
CS(=O)(=O)O/N=C1\CCCCC1c1ccc([N+](=O)[O-])cc1[N+](=O)[O-] (stereo not given)	-	-	-	-
Cc1ccc(NC2=C(Cl)C(=O)OC2OC(=O)c2ccco2)cc1 (stereo not given)	81	-	-	-
Fc1ccccc1NC(=S)NCc1ccccc1	-	-	-	-
CCOc1cc(N2CCOCC2)c(OCC)cc1NC(=O)COC(=O)c1cccc2ccccc12	30	-	-	-
Cc1ccc(C(=O)OCc2nnc(-c3ccc(Br)cc3)o2)cc1	-	-	-	-
c1ccc2c(Nc3ccc(N4CCOCC4)cc3)nc(N3CCOCC3)nc2c1	-	9.4	-	-
O=C1NCCCc2c1oc1cc(Br)c(O)c(Br)c21	-	-	-	-
O=C(COC(=O)c1cc(S(=O)(=O)N2CCOCC2)ccc1O)NCCc1ccccc1	-	-	-	-
CCN(c1ccccc1)S(=O)(=O)c1ccc(Cl)c(NC(=O)CN2C(=O)NC3(CCCC3)C2=O)c1	-	-	-	-
Cc1ccc(NC(=O)CCCc2ccccc2)c([N+](=O)[O-])c1	.	-	-	-
CCOC(=O)c1ccc(NC(=O)COc2ccc(S(=O)(=O)NC(C)(C)C)cc2)cc1	-	-	-	-
O=C(COC(=O)c1cc2ccccc2oc1=O)Nc1ccc(F)cc1F	31	-	-	-
O=C(NCCCn1ccnc1)C(Cc1ccccc1)N1C(=O)c2ccccc2C1=O (stereo not given)	-	-	29.5	-
OCC1CCCN1C(=S)Nc1ccccc1 (stereo not given)	-	-	-	-
CC1CCCCC1NC1=NCCCS1 (stereo not given)	-	-	-	-
COc1ccc(-n2nc([N+](=O)[O-])c(=NC3CCN(Cc4ccccc4)CC3)n2O)cc1	-	-	-	9.4
O=C(COc1ccccc1)NNC(=O)COc1ccc([N+](=O)[O-])cc1	-	-	-	-
CC(C(=O)Nc1ccc(O)cc1C(=O)O)N1C(=O)/C(=C\c2cccs2)SC1=S (stereo not given)	-	-	-	-
C=CCN(C(=O)CC(NC(C)=O)c1ccccc1)c1nc(-c2ccc(S(C)(=O)=O)cc2)cs1 (stereo not given)	-	-	-	-
COc1cc(OC)c(/C=C2\C(=O)Nc3ccccc32)c(OC)c1	38	.	.	.
SMILES	Fh CTSL1 inh	VIM-2 inh	M18AAP inhibitor	IMP-1 inh
O=C(Nc1ccccc1)c1ccc(-c2ccc([N+](=O)[O-])cc2)o1	-	-	-	5.0
CC(=O)COC(=O)c1ccc2noc(-c3ccccc3)c2c1	-	-	30.2	-
CCOC(=O)CSC1=C(C#N)C(c2ccc(F)cc2)C(C(C)=O)=C(C)N1 (stereo not given)	-	-	-	-
O=c1[nH]c(SCc2ccccc2Cl)nc2[nH]ncc12	-	-	48.1	-
COc1cc(OC)c(C2CC(=O)N3CN(c4ccc(C)cc4)CSC3=C2C#N)cc1OC (stereo not given)	-	-	31	-
Cc1occc1C(=O)N1CCN(C(c2ccccc2)c2ccccc2)CC1	-	-	-	-
CC(C)Oc1ccc(Br)cc1/C=N\NC(N)=S	46.6	-	-	-
COc1ccc2c3c(cccc13)C(=O)N(O)C2=O	-	9.0	-	-
CCc1cccc(C)c1N1C(=O)CC(C)(C)CC1=O	-	-	-	-
O=C1NN(c2ccccc2)C(=O)/C1=C\c1ccccc1OCC(=O)N1CCOCC1	-	-	-	4.5
CC(C)C(C(=O)C=[N+]=[N-])N1C(=O)c2ccccc2C1=O (stereo not given)	20.9	-	-	-
CC1=CCC(C(=O)O)C(C(=O)NC2CCCCC2)C1 (stereo not given)	-	-	-	32
CCC(CO)[n+]1c(C)cc(/C=C2\Sc3ccccc3N2Cc2ccccc2)cc1C (stereo not given)	-	-	-	9.9
O=C(COc1ccccc1C(=O)NCC1CCCO1)Nc1ccc(Br)cc1 (stereo not given)	-	-	-	-
CCC(C)NCCOc1ccccc1C (stereo not given)	-	-	-	28
